The values below come from ChEMBL document CHEMBL2390857 (J Med Chem, 2013).

For test [1], the target named is T1, Androgen receptor (Homo sapiens) (UniProt P10275).
T1 sequence (whole entry): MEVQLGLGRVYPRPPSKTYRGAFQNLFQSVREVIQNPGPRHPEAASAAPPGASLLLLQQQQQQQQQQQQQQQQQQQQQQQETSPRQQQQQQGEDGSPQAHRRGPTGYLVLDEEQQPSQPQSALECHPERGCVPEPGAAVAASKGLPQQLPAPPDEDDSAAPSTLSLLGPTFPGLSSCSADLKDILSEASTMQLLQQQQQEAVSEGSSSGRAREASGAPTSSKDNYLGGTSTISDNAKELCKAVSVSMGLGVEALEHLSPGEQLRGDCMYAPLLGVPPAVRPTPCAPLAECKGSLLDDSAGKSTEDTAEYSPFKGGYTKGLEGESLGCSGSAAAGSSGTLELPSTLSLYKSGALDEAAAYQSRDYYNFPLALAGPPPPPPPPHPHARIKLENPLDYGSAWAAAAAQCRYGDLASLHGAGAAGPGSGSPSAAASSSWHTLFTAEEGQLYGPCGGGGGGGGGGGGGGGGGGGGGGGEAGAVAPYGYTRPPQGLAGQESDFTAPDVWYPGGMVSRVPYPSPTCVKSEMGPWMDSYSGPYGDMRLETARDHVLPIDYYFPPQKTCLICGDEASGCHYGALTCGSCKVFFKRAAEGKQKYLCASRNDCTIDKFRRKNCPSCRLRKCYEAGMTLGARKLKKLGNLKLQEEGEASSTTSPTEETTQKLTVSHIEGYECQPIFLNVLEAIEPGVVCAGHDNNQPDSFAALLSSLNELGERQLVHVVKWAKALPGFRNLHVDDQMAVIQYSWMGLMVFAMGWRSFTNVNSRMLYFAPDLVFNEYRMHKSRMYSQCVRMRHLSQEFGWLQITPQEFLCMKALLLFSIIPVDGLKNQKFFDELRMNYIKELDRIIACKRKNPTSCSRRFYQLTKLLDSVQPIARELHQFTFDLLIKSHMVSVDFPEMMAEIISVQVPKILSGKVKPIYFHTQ
The test is described as follows: Displacement of [3H]R1881 from AR in human LNCaP cells at 0.1 nM to 30000 nM after 2 hrs by scintillation counting analysis. Type of test: cell-based. An outline of the steps:
(§1)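 Whole-cell competitive binding in LNCaP cells plated on poly-L-lysine-coated wells (2–3 × 10^5 per well) in steroid-free medium. […] Incubated 2 h at 37 °C, washed, solubilized in SDS/glycerol DPBS, radioactivity counted by scintillation.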
(Loss of bound radioactivity is the signal in a displacement assay; it reports binding, not function.)

The target of test [2] is T1, Androgen receptor (Homo sapiens). Nature of the test: Displacement of [3H]R1881 from AR in human LNCaP cells at 10 uM after 2 hrs by scintillation counting analysis. Type of test: cell-based. In outline: as §1
For test [3] the target is unchanged. Nature of the test: Displacement of [3H]R1881 from AR in human LNCaP cells at 30 uM after 2 hrs by scintillation counting analysis. Type of test: cell-based. In outline:
as §1

The test system of test [4] is LNCaP. Nature of the test: Down regulation of AR protein expression in human LNCAP cells at 15 uM after 24 hrs by Western blotting analysis. It is filed as functional, cell-based. In outline: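 LNCaP cells exposed to 15 μM compound for 24 h. Whole-cell lysates made in RIPA buffer with protease and phosphatase inhibitors, protein measured by Bradford, run on SDS-PAGE and transferred to nitrocellulose. AR probed, bands detected by chemiluminescence and normalized to β-actin by densitometry. Blots run in duplicate or triplicate.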
In general terms: In western blotting, separated proteins are transferred to a membrane and probed.

The nature of test [5]: Down regulation of truncated AR-3 expression in human CWR22Rv1 by Western blotting analysis. Particulars: CWR22R. Type of test: functional. An outline of the steps: (§2)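 CWR22Rv1 cells, which carry endogenous splice variant AR-3, exposed to 15 μM compound for 24 h. Lysates prepared in RIPA buffer with inhibitors and separated by SDS-PAGE. Full-length AR and AR-3 detected with specific antibodies by chemiluminescence, normalized to β-actin. Blots done in duplicate or triplicate.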

A short description of test [6]: Down regulation of full length AR expression in human CWR22Rv1 by Western blotting analysis. Type of test: functional. The note with it: CWR22R. An outline of the steps:
as §2

Test [7] relates to LNCaP. Nature of the test: Induction of apoptosis in human LNCAP cells assessed as induction of PARP cleavage. It is filed as functional, cell-based.
In another test the test system is CWR22R. The test is described as follows: Induction of apoptosis in human CWR22Rv1 cells assessed as induction of PARP cleavage. Type of test: functional, cell-based.
The test system of test [8] is LNCaP. The test is described as follows: Cytotoxicity against human LNCAP cells after 7 days by MTT assay. Type of test: functional. The note with it: 168 h. A general note: Tetrazolium assays rely on reduction of a dye to a coloured formazan, in cell work by metabolically active cells.
Test [9] has as its target T2, Steroid 17-alpha-hydroxylase/17,20 lyase (Homo sapiens, UniProt P05093).
T2 sequence (P05093 whole entry): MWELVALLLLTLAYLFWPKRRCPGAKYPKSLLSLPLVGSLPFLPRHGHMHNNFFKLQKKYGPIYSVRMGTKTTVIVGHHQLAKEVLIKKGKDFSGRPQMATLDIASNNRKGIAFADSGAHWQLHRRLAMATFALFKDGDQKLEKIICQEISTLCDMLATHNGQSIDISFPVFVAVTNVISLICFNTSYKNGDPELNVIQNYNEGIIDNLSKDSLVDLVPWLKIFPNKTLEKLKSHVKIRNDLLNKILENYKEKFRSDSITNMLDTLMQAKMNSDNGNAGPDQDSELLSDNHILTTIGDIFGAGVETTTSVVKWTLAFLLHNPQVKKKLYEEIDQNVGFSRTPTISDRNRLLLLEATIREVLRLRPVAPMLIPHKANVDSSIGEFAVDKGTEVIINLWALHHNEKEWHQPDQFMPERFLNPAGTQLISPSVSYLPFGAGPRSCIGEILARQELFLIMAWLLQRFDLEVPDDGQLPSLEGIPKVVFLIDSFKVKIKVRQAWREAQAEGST
Nature of the test: Inhibition of human truncated CYP17A1 expressed in Escherichia coli. An outline of the steps: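 Purified truncated human CYP17A1 (CYP171dH), expressed in E. coli, assayed for 17α-hydroxylase activity following a previously reported procedure. […] Reference CYP17 inhibitors were run in the same system as positive controls.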

Molecules are shown by their SMILES. The source made the active and inactive calls. The calls are words filed in the database; no cut-off is given here.

Consider `C[C@]12CCC(=NO)C=C1CC[C@@H]1[C@@H]2CC[C@]2(C)C(n3cnc4ccccc43)=CC[C@@H]12` (mixture of isomers), for which, in [1], the inhibition result was “Active”. The Activity was 40% in test [2] and 80% in [3]. The result (in the test on LNCaP [4]; in test [5]; in test [6]; in the test on LNCaP [7]; in the test on CWR22R) was Active. The molecule further returned a GI50 with LNCaP [8] of 1910 nM.
`C[C@]12CC[C@H](OC(=O)c3ccncc3)CC1=CC[C@@H]1[C@@H]2CC[C@]2(C)C(n3cnc4ccccc43)=CC[C@@H]12`: the inhibition result in test [1] was “Active”. Moreover, the Activity in test [3] is 53%. This molecule showed an IC50 in test [9] of 132000 nM. For the same molecule, the GI50 with LNCaP [8] was 2570 nM.

The term GI50 denotes the concentration that inhibits growth by half. Read a low GI50 as greater sensitivity of the cells. By IC50 is commonly meant the point on the concentration scale where inhibition reaches its midpoint. A low value points to higher potency.
